# From ChEMBL document CHEMBL1125420, “Synthesis and biological activity of novel folic acid analogues: pteroyl-S-alkylhomocysteine sulfoximines” (J Med Chem, 1992)
# Tests used:
# L1210 [1] = assay: Compound was tested for release of tritium from 1 uM [5-3H]-dUMP into water at a conc of 0.4 mM enzyme(bovine thymidylate synthase) was added to cell suspension in presence of CH2O; assay type: functional, Mus musculus
# In short: (§1)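 L1210 cells (transplanted, harvested), partially permeabilized with dextran sulfate, at (2–5) × 10^7 cells/mL. Preincubated with cofactor 15 min at 37 °C with 0.2 mM NADPH, 1 mM serine or 7.5 mM CH2O, 2-mercaptoethanol, MgCl2, EDTA, NaF, 80 mM Tris-acetate pH 7.4. Then 1 μM [5-3H]dUMP added for 30 min. Where enzyme added, 0.016 unit per 0.15 mL suspension. Tritium in water given as % of total, background-corrected; two experiments in duplicate.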
# L1210 [2] = assay: Compound was tested for release of tritium from 1 uM [5-3H]-dUMP into water at a conc of 0.4 mM enzyme(bovine thymidylate synthase) was added to cell suspension in presence of serine; assay type: functional, Mus musculus; in short: as §1
# L1210 [3] = assay: Compound was tested for release of tritium from 1 uM [5-3H]-dUMP into water at a con of 0.4 mM and without addition of bovine thymidylate synthase to cell suspension in absence of CH2O; assay type: functional, Mus musculus; in short: as §1
# L1210 [4] = assay: Compound was tested for release of tritium from 1 uM [5-3H]-dUMP into water at a con of 0.4 mM and without addition of bovine thymidylate synthase to cell suspension in absence of serine; assay type: functional, Mus musculus; in short: as §1
# L1210 [5] = assay: Inhibitory activity against growth of L1210 leukemia cells in culture at 0.5 mM; assay type: functional; conditions: Mus musculus
# In short: (§2)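 Murine L1210 leukemia cells, duplicate cultures, exposed to increasing concentrations alongside folic acid for 48 h at 37 °C in RPMI 1640 with 10% fetal calf serum. Cells counted; IC50 (50% inhibition of control growth) read graphically; percent inhibition also taken at 0.5 mM. Averages of two experiments run in duplicate.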
# L1210 [6] = assay: (§3) Inhibitory activity against growth of L1210 leukemia cells in culture; assay type: functional, cell-based; conditions: Mus musculus; in short: as §2
# L1210 [7] = assay: Compound was tested for release of tritium from 1 uM [5-3H]-dUMP into water at a conc of 0.4 mM, enzyme(bovine thymidylate synthase) was added to cell suspension in presence of serine; assay type: functional, Mus musculus; in short: as §1
# L1210 [8] = assay: as §3; assay type: functional, Mus musculus; in short: as §2
IC50 (L1210 [6]) [µM],Structure (SMILES),Tritium release (L1210 [1]) [%],Tritium release (L1210 [2]) [%],Tritium release (L1210 [3]) [%],Tritium release (L1210 [4]) [%],inhibition at 500 µM (L1210 [5]) [%],Tritium release (L1210 [7]) [%],Inhibition (L1210 [8]) [%]
390,CS(=O)(=O)CCC(NC(=O)c1ccc(NCc2cnc3nc(N)nc(O)c3n2)cc1)C(=O)O (stereo unspecified),6.7,7.8,4.6,3.6,78.6,–,–
190,C[S+](=N)([O-])CCC(NC(=O)c1ccc(NCc2cnc3nc(N)nc(O)c3n2)cc1)C(=O)O (mixture of isomers),8.3,–,5,3.9,76.4,9.5,–
220,CC[S+](=N)([O-])CCC(NC(=O)c1ccc(NCc2cnc3nc(N)nc(O)c3n2)cc1)C(=O)O (racemic),6.8,8.3,4.9,4.2,80.2,–,–
270,CCCC[S+](=N)([O-])CCC(NC(=O)c1ccc(NCc2cnc3nc(N)nc(O)c3n2)cc1)C(=O)O (racemic),5.8,7,4.4,4,75.2,–,–
300,CCC[S+](=N)([O-])CCC(NC(=O)c1ccc(NCc2cnc3nc(N)nc(O)c3n2)cc1)C(=O)O (racemic),7.3,9.2,4.3,4.2,75.2,–,–
> 10000,Nc1nc(=O)c2nc(CNc3ccc(C(=O)N[C@@H](CCC(=O)O)C(=O)O)cc3)cnc2[nH]1 [FOLIC ACID],21.8,24.1,20.6,19.1,–,–,33.6
